This note sets out measurements from ChEMBL document CHEMBL2429843 (J Med Chem, 2013).

Assay [1] is described as follows: Inhibition of Staphylococcus aureus TrmD using S-[methyl-3H] adenosyl-L-methionine as substrate assessed as leucine-tRNA methylation after 1 hr by scintillation proximity assay. An outline of the steps:
(§1)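 Radiometric SPA: TrmD in 50 mM HEPES pH 7.5 with 5 mM MgCl2 (E. coli and K. pneumoniae 10 nM, S. aureus 10 nM, P. aeruginosa 5 nM, H. influenzae 4 nM in enzyme reagent), mixed 1:1 with a reagent of 0.05 μM [3H]SAM, 2 μM unlabelled SAM and 2 μM synthetic E. coli leucine-tRNA. Compounds are 2-fold serial DMSO dilutions. Incubation is 1 h at room temperature.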
A general note: Scintillation proximity formats need no separation of bound from free tracer.

Assay [2] in a line: Inhibition of Escherichia coli TrmD using S-[methyl-3H] adenosyl-L-methionine as substrate assessed as leucine-tRNA methylation after 1 hr by scintillation proximity assay. An outline of the steps:
as §1

Assay [3] can be described thus: Inhibition of Haemophilus influenzae TrmD using S-[methyl-3H] adenosyl-L-methionine as substrate assessed as leucine-tRNA methylation after 1 hr by scintillation proximity assay. The method, boiled down: as §1

Some results are limits rather than exact numbers.

Usually IC50 stands for the point on the concentration scale where inhibition reaches its midpoint. In the case of `O=C(NCc1ccc(-c2ccccc2)cc1)c1csc2nc[nH]c(=O)c12`, the IC50 turned out to be 105 µM in assay [1], 33 µM in assay [2] and 64 µM in assay [3].

For the molecule `O=C1CN(Cc2ccc(CNC(=O)c3csc4nc[nH]c(=O)c34)cc2)CCN1`, the results for the IC50 in assay [1], in assay [2] and in assay [3] were 22 µM, 2.8 µM and 9.3 µM, respectively.

`O=C(NCc1ccc(CO)cc1)c1csc2nc[nH]c(=O)c12`: the IC50 in assay [1] amounted to 38 µM; in assay [2] it was 5.9 µM; in assay [3], 10 µM.

As to `Oc1ncnc2scc(-c3ccccc3)c12`, the IC50 came out at 11 µM in assay [1], 17 µM in assay [2] and 4.7 µM in assay [3].

In the case of `O=C(NCc1ccccn1)c1csc2nc[nH]c(=O)c12`, the IC50 was greater than 200 µM in assay [1], 139 µM in assay [2] and 8 µM in assay [3].

Turning to `Cc1ccc(-c2csc3ncnc(O)c23)cc1`, the IC50 was 62 µM in assay [1], 6.9 µM in assay [2] and 1.7 µM in assay [3].

Turning to `O=c1[nH]cnc2ccc(-c3ccccc3)cc12`, the IC50 in assay [1] was greater than 200 µM; in assay [3], 11 µM.

On to `NCC1CCC(CNC(=O)c2csc3nc[nH]c(=O)c23)CC1` (stereo unspecified), for which the IC50 in assay [1] amounted to 12 µM; in assay [2], 4.9 µM; in assay [3], 1.8 µM.

For `C[C@H](NC(=O)c1csc2nc[nH]c(=O)c12)c1ccccc1`, the IC50 in assay [1], in assay [2] and in assay [3] was greater than 200 µM in each case.

Turning to `O=C(NCc1ccccc1)c1csc2nc[nH]c(=O)c12`, the IC50 is 64 µM in assay [1], 6.5 µM in assay [2] and 2.6 µM in assay [3].

`O=C(NCc1ccc(CN2CCCC2)cc1)c1csc2nc[nH]c(=O)c12`: the values for the IC50 in assay [1], in assay [2] and in assay [3] were 4.7 µM, 0.67 µM and 1.1 µM, respectively.

`NC(=O)c1ccc(CNC(=O)c2csc3nc[nH]c(=O)c23)cc1`: the IC50 in assay [1] came to 25 µM; in assay [2], 4.7 µM; in assay [3], 7.1 µM.

On to `CC(=O)N1CCC(c2csc3nc[nH]c(=O)c23)C1` (stereo unspecified), for which the IC50 in assay [1], in assay [2] and in assay [3] was greater than 200 µM each time.

`CN(C)Cc1ccc(CNC(=O)c2csc3nc[nH]c(=O)c23)cc1`: the figures for the IC50 in assay [1], in assay [2] and in assay [3] were 27 µM, 1.8 µM and 1.2 µM, respectively.

`O=c1[nH]cnc2scc(C3CCCC3)c12`: the IC50 in assay [1] was 21 µM; in assay [2], 52 µM; in assay [3], 16 µM.

For `C[C@@H](NC(=O)c1csc2nc[nH]c(=O)c12)c1ccccc1`, the IC50 in assay [1] was greater than 200 µM; in assay [2] it was 123 µM; in assay [3], 49 µM.

As for `N=C(N)c1ccc(CNC(=O)c2csc3nc[nH]c(=O)c23)cc1`, the IC50 in assay [1] is 5.5 µM; in assay [2], 0.9 µM; in assay [3], 1.1 µM.

Regarding `CCCNCc1ccc(CNC(=O)c2csc3nc[nH]c(=O)c23)cc1`, the IC50 in assay [1] was found to be 6.6 µM; in assay [2], 1 µM; in assay [3], 1 µM.

Consider `O=c1[nH]cnc2[nH]cc(-c3ccccc3)c12`, for which the IC50 in assay [1] came to 2.3 µM; in assay [2], 98 µM; in assay [3], 17 µM.

Turning to `O=C(NCc1ccc(CNCCO)cc1)c1csc2nc[nH]c(=O)c12`, the IC50 in assay [1] stood at 1.8 µM; in assay [2], 0.89 µM; in assay [3] it was 1.2 µM.

For the molecule `O=c1[nH]cnc2[nH]nc(-c3ccccc3)c12`, the IC50 in assay [1] is 1.4 µM; in assay [2], greater than 200 µM; in assay [3] it was 30 µM.

For the molecule `O=C(NCc1cccnc1)c1csc2nc[nH]c(=O)c12`, the IC50 was 73 µM in assay [1], 11 µM in assay [2] and 3.6 µM in assay [3].

`CN(Cc1ccccc1)C(=O)c1csc2nc[nH]c(=O)c12`: the IC50 in assay [1], in assay [2] and in assay [3] was greater than 200 µM each time.

For `COCCNCc1ccc(CNC(=O)c2csc3nc[nH]c(=O)c23)cc1`, the IC50 was 12 µM in assay [1], 1.3 µM in assay [2] and 1.7 µM in assay [3].
